Activity calls are given as the source filed them. The rule behind the calls is not given here.
Columns and labels:
U-87 MG = experiment: Antiproliferative activity against human U-87 MG cells assessed as reduction in cell growth upto 10 uM measured after 6 days by propidium iodide staining based analysis; type: functional; conditions: U-87MG ATCC, time 6.0 day
Procedure, shortened: (§1)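 ATCC-sourced lines grown without antibiotics; 1,000 cells/well in 1% FBS medium, refed ±drug on days 1 and 4 over a 6-day course. On day 7, propidium iodide (10 μg/mL in D-PBS) read after 30 min for nonviable cells, plate frozen at -80°C 2 h, thawed and reread; proliferative index = postfreeze minus prefreeze signal.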

A498 = experiment: Antiproliferative activity against human A498 cells assessed as reduction in cell growth upto 10 uM measured after 6 days by propidium iodide staining based analysis; type: functional; conditions: time 6.0 day; procedure, shortened: as §1
[1] = molecular target: RAC-alpha serine/threonine-protein kinase (Homo sapiens) (UniProt P31749); experiment: Inhibition of PKBalpha (unknown origin) at 1 micromol/L relative to control; conditions: dose 1.0 µmol/L
Procedure, shortened: (§2)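 Commercial kinase profiler panel run to the provider's protocol, with the compound tested at 1 µmol/L. Activity is expressed as percent of kinase activity without compound.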

[2] = molecular target: Glycogen synthase kinase-3 beta (Homo sapiens) (UniProt P49841); experiment: Inhibition of GSK3beta phosphorylation at serine 9 residue in human HCT-116 cells at 1 micromol/L by Western blotting analysis; type: cell-based; conditions: dose 1.0 µmol/L, time <= 4.0 hrs, TDE = time-dependent effect
Procedure, shortened: (§3)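 Cultured tumor cells treated with 1 μmol/L drug; lysates in cell extraction buffer with protease inhibitors, western blotted with phospho-specific antibodies (pGSK3β Ser9, pAKT Thr308, phospho-ERK) alongside total GSK3β/AKT.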

[3] = molecular target: Mitogen-activated protein kinase 9 (Homo sapiens) (UniProt P45984); experiment: Inhibition of JNK2alpha2 (unknown origin) at 1 micromol/L relative to control; conditions: dose 1.0 µmol/L
Procedure, shortened: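 Upstate Kinase Profiler panel at 1 μmol/L drug, run per provider; data expressed as percent of kinase activity without drug.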

NCI-H322M = experiment: Antiproliferative activity against human NCI-H322M cells assessed as reduction in cell growth upto 10 uM measured after 6 days by propidium iodide staining based analysis; type: functional; conditions: time 6.0 day; procedure, shortened: as §1
[4] = molecular target: Glycogen synthase kinase-3 beta (Homo sapiens) (UniProt P49841); conditions: U-87 MG, dose 1.0 µmol/L, time <= 4.0 hrs
[5] = molecular target: Mitogen-activated protein kinase 14 (Homo sapiens) (UniProt Q16539); experiment: Inhibition of SAPK2alpha (unknown origin) at 1 micromol/L relative to control; conditions: dose 1.0 µmol/L; procedure, shortened: as §2
OVCAR-5 = experiment: Antiproliferative activity against human OVCAR-5 cells assessed as reduction in cell growth upto 10 uM measured after 6 days by propidium iodide staining based analysis; type: functional; conditions: time 6.0 day; procedure, shortened: as §1
HCT-116 [6] = experiment: Antitumor activity against human HCT-116 cells xenografted in athymic nude mouse assessed as reduction in GSK3beta phosphorylation at serine 9 residue at 75 mg/kg, po administered twice daily measured after 30 mins by ELISA method relative to control; type: functional; set-up: scale not given: the % may be the effect or the level left; conditions: 0.5 h
Procedure, shortened: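 HCT116-bearing nude mice, 75 mg/kg by gavage; tumors and PBMCs harvested 0.5, 2, 4, 8 h post-dose, n = 5 per time point. PBMCs from five mice pooled via CPT tube. Lysates assayed by pGSK3β Ser9 immunometric ELISA (tumor 400–600 μg, PBMC 50–100 μg protein/well); percent of vehicle control, Dunnett/ANOVA.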

HCT-116 [7] = experiment: Inhibition of ERK in human HCT-116 cells at 1 micromol/L measured upto 4 hrs by Western blotting analysis; type: cell-based; conditions: dose 1.0 µmol/L; procedure, shortened: as §3
Homo sapiens = organism: Homo sapiens; experiment: Inhibition of p70S6K (unknown origin) at 1 micromol/L relative to control; conditions: dose 1.0 µmol/L; procedure, shortened: as §2
[8] = molecular target: RAC-beta serine/threonine-protein kinase (Homo sapiens) (UniProt P31751); experiment: Inhibition of PKBbeta (unknown origin) at 1 micromol/L relative to control; conditions: dose 1.0 µmol/L; procedure, shortened: as §2
[9] = Plasma concentration in athymic nude mouse xenografted with human HCT-116 cells at 75 mg/kg, po administered twice daily measured after 2 hrs by LC-MS analysis; type: ADME, organism-based
Procedure, shortened: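 Female athymic nude mice, 6–8 weeks old, received 5 million HCT116 cells s.c. in the flank in 1:1 serum-free medium and matrigel (n = 9 per group). Dosing began at a group mean tumor volume of 100 mm³: 75 mg/kg twice daily by gavage, suspended in 10% acacia in water. Plasma was taken on days 1 and 21 at 0.5–12 h post-dose and measured by LC-MS/MS.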

[10] = molecular target: Mitogen-activated protein kinase 11 (Homo sapiens) (UniProt Q15759); experiment: Inhibition of SAPK2b (unknown origin) at 1 micromol/L relative to control; conditions: dose 1.0 µmol/L; procedure, shortened: as §2
HCT-116 [11] = experiment: Antiproliferative activity against human HCT-116 cells assessed as reduction in cell growth upto 10 uM measured after 6 days by propidium iodide staining based analysis; type: functional; conditions: time 6.0 day; procedure, shortened: as §1
[12] = molecular target: Protein kinase C iota type (Homo sapiens) (UniProt P41743); experiment: Inhibition of PKCIota (unknown origin) at 1 micromol/L relative to control; conditions: dose 1.0 µmol/L
Procedure, shortened: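 Commercial kinase profiling panel run by the provider's protocol at a single inhibitor concentration of 1 µmol/L. Activity expressed as percent of kinase activity without inhibitor.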

NCI-H23 = experiment: Antiproliferative activity against human NCI-H23 cells assessed as reduction in cell growth upto 10 uM measured after 6 days by propidium iodide staining based analysis; type: functional; conditions: time 6.0 day; procedure, shortened: as §1
[13] = molecular target: Mitogen-activated protein kinase 13 (Homo sapiens) (UniProt O15264); experiment: Inhibition of SAPK4 (unknown origin) at 1 micromol/L relative to control; conditions: dose 1.0 µmol/L; procedure, shortened: as §2
Chain of Mitogen-activated protein kinase 13 (Homo sapiens) (O15264 whole entry): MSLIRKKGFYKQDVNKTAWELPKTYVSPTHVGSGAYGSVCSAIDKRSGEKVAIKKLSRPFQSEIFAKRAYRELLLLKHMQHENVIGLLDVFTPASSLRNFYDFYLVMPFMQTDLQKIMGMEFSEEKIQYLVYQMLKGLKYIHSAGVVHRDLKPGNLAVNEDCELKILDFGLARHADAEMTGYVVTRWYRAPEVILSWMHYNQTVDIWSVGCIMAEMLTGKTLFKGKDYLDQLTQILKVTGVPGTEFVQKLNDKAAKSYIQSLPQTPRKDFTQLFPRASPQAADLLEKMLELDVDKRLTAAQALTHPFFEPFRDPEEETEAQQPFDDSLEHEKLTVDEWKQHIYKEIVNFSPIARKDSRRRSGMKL

Chain of Glycogen synthase kinase-3 beta (Homo sapiens) (P49841 whole entry, looked up): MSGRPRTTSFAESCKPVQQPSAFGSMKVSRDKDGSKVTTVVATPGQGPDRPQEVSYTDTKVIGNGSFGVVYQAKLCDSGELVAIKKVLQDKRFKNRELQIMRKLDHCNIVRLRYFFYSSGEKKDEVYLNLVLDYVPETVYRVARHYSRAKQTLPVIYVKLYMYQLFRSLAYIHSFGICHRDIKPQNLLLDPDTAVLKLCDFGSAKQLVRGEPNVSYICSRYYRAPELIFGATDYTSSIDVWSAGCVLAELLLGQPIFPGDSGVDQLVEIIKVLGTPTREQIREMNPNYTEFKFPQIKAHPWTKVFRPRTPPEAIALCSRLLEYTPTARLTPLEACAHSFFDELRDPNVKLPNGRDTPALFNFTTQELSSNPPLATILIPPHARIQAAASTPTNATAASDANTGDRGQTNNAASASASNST
Chain of Mitogen-activated protein kinase 14 (Homo sapiens) (Q16539 whole entry): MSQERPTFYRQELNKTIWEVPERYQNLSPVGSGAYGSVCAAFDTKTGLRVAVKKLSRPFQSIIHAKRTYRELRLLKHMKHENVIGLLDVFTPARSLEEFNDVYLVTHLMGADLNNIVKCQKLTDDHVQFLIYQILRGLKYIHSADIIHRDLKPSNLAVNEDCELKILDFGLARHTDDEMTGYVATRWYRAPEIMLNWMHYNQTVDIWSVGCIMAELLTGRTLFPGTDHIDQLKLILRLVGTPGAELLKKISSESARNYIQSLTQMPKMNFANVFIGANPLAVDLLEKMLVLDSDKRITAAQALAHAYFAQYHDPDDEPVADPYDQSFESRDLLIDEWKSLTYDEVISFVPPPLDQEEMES
Chain of Protein kinase C iota type (Homo sapiens) (P41743 whole entry): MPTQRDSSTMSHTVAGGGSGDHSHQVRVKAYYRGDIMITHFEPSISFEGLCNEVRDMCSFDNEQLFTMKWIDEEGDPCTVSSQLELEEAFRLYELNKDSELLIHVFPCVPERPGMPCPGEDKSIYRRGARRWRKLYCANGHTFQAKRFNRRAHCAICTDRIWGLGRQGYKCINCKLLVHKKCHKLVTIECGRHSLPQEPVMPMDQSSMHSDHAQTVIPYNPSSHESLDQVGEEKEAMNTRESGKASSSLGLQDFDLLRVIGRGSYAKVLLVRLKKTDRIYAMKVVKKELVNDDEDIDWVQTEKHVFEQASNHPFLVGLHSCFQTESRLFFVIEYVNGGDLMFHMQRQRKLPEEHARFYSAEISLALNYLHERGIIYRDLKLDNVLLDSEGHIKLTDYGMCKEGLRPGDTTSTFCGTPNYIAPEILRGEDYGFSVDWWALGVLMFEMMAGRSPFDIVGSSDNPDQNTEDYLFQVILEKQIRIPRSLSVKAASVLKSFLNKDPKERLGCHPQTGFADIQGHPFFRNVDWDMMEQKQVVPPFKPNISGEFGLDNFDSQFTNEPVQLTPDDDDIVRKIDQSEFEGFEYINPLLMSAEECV
Chain of Mitogen-activated protein kinase 9 (Homo sapiens) (P45984 whole entry, looked up): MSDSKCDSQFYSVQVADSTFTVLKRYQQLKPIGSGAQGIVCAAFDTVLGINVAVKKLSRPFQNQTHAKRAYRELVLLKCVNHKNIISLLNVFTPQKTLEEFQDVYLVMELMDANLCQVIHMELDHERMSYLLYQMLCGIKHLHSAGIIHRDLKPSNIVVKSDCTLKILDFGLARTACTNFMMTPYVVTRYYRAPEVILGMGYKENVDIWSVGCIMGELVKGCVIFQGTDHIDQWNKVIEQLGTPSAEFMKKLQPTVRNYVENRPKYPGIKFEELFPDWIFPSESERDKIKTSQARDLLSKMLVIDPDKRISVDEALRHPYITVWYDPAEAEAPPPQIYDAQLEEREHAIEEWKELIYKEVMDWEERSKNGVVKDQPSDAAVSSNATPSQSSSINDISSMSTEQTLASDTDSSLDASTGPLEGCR
Chain of RAC-beta serine/threonine-protein kinase (Homo sapiens) (P31751 whole entry): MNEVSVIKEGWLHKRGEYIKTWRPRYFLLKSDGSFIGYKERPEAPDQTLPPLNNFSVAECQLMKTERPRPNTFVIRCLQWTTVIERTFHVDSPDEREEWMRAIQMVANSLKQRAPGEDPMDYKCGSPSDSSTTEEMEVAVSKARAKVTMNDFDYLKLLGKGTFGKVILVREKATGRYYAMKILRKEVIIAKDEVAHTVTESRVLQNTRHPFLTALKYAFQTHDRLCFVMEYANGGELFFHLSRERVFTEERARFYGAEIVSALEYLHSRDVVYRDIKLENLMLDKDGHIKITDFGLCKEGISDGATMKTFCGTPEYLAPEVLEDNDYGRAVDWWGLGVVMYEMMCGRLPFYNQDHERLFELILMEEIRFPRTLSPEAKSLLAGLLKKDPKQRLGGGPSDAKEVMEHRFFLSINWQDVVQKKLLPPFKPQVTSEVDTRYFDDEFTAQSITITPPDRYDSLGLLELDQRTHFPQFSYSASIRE
Chain of Mitogen-activated protein kinase 11 (Homo sapiens) (Q15759 whole entry): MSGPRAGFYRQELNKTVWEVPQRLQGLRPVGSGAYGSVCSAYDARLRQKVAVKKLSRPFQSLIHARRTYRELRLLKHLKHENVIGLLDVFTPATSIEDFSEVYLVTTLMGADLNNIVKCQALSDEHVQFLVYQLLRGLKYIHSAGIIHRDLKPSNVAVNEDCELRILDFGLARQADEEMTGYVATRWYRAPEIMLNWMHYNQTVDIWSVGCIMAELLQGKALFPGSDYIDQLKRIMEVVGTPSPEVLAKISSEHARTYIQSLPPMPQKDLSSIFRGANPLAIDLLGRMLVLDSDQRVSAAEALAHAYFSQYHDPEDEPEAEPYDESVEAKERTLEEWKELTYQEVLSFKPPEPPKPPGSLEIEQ
Chain of RAC-alpha serine/threonine-protein kinase (Homo sapiens) (P31749 whole entry): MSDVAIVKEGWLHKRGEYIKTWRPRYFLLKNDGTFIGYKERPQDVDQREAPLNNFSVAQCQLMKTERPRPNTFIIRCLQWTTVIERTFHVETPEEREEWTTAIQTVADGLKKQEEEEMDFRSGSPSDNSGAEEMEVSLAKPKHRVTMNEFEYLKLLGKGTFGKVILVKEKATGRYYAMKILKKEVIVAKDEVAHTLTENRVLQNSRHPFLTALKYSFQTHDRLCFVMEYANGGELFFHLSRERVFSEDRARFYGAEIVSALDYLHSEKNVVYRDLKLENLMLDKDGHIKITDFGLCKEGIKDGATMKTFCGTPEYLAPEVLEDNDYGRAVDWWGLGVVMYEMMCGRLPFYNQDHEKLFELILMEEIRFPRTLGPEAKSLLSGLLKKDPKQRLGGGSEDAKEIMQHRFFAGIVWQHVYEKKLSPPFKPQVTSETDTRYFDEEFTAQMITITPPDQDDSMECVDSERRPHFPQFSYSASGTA

In the case of Cl.Cn1cc(C2=C(c3cn(C4CCN(Cc5ccccn5)CC4)c4ccccc34)C(=O)NC2=O)c2ccccc21 [ENZASTAURIN HYDROCHLORIDE], the Activity (U-87 MG) is reported as “Active”, the Activity (A498) is reported as “inactive” and the % control activity [1] is reported as 75%. The inhibition [2] was “Tde”, the % control activity [3] was 103% and the Activity (NCI-H322M) was “inactive”. For the same compound, the inhibition [4] was “Active”, the % control activity [5] was 101% and the Activity (OVCAR-5) was “inactive”. For the same compound, the Activity (HCT-116 [6]) was 50%, the inhibition (HCT-116 [7]) was “inactive” and the % control activity (Homo sapiens) was 52%. For the same compound, the % control activity [8] was 100%, the concentration at 2 h [9] was 2000 nM and the % control activity [10] was 96%. For the same compound, the Activity (HCT-116 [11]) was “Active”, the % control activity [12] was 91% and the Activity (NCI-H23) was “inactive”. The % control activity [13] was 97%.

Reference: ChEMBL document CHEMBL5715938, “The protein kinase Cbeta-selective inhibitor, Enzastaurin (LY317615.HCl), suppresses signaling through the AKT pathway, induces apoptosis, and suppresses growth of human colon cancer and glioblastoma xenografts” (Cancer Res, 2005)
